ChEMBL document CHEMBL1121786, “Studies on position 1 of angiotensin II: effects on affinity and duration of action from alkyl amide substitution” (J Med Chem, 1981)

How the values were obtained:
Oryctolagus cuniculus [1] = organism: Oryctolagus cuniculus; experiment: In vitro intrinsic activity was determined against rabbit aorta and time taken to ralax maximally contracted tissue to 50% was reported; assay type: functional
Outline: (§1)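 Aortic strips are held in an aerated (95% O2/5% CO2) bath under 2.0 g tension after a 60–90 min equilibration. At maximal agonist contraction, unbound peptide is removed by several washes and the time for tension to fall back toward the pre-contraction level is recorded. Peptides are diluted in 0.9% saline from 1 mg/mL aqueous stocks immediately before use.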

Oryctolagus cuniculus [2] = organism: Oryctolagus cuniculus; experiment: In vitro intrinsic activity was determined against rabbit aorta and expressed as factor F at t1/2; assay type: functional
Oryctolagus cuniculus [3] = organism: Oryctolagus cuniculus; experiment: In vitro intrinsic activity was determined against rabbit aorta and percent increase in blood pressure was reported; assay type: functional
Oryctolagus cuniculus [4] = organism: Oryctolagus cuniculus; experiment: In vitro intrinsic activity was determined against rabbit aorta and expressed as factor F at t3/4; assay type: functional
Oryctolagus cuniculus [5] = organism: Oryctolagus cuniculus; experiment: In vitro intrinsic activity was determined against rabbit aorta and expressed as alpha E; assay type: functional
Outline: (§2)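 Isolated aortic tissue in a bath aerated with 95% O2/5% CO2 under 2.0 g initial tension, readjusted during a 60–90 min equilibration with bath fluid changed every 10–15 min. Concentrations are final bath concentrations. Peptides are kept as 1 mg/mL stocks in distilled water at -20 °C for up to 14 days and diluted in 0.9% saline just before use.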

Rattus norvegicus [6] = experiment: In vivo intrinsic activity against rat aorta and value was reported as factor between the hypertensin and the compound; assay type: functional
Outline: (§3)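 Male Wistar rats (~250 g) are anesthetized with urethane 1.4 g/kg sc, with jugular vein and carotid artery cannulated. Peptides are diluted in 0.9% saline from 1 mg/mL aqueous stocks and injected intravenously. Arterial blood pressure is recorded through the carotid cannula with a pressure transducer.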

Rattus norvegicus [7] = experiment: In vivo intrinsic activity was determined against rat aorta and percent increase in blood pressure was reported; assay type: functional; outline: as §3
Oryctolagus cuniculus [8] = organism: Oryctolagus cuniculus; experiment: In vitro intrinsic activity against rabbit aorta and value was reported as factor between the hypertensin and the compound; assay type: functional; outline: as §2
Oryctolagus cuniculus [9] = organism: Oryctolagus cuniculus; experiment: In vitro intrinsic activity was determined against rabbit aorta and time taken to ralax maximally contracted tissue to 25% was reported; assay type: functional; parameters: unit not given beside the values; outline: as §1
Oryctolagus cuniculus [10] = organism: Oryctolagus cuniculus; experiment: In vitro intrinsic activity was determined against rabbit aorta and expressed as negative logarithm of half maximal dose; outline: as §2

pD2 (Oryctolagus cuniculus [10]) | Compound | T1/2 (Oryctolagus cuniculus [1]) | F1/2 (Oryctolagus cuniculus [2]) | Increase in blood pressure (Oryctolagus cuniculus [3]) | F3/4 (Oryctolagus cuniculus [4]) | Alpha E (Oryctolagus cuniculus [5]) | Activity Factor (Rattus norvegicus [6]) | Increase in blood pressure (Rattus norvegicus [7]) | Activity (Oryctolagus cuniculus [8]) | T3/4 (Oryctolagus cuniculus [9])
 | CCCN(CCC)C(=O)C[C@H](N)C(=O)N[C@@H](CCCN=C(N)N)C(=O)N[C@H](C(=O)N[C@@H](Cc1ccc(O)cc1)C(=O)N[C@H](C(=O)N[C@@H](Cc1c[nH]cn1)C(=O)N1CCC[C@@H]1C(=O)N[C@@H](Cc1ccccc1)C(=O)O)[C@@H](C)CC)C(C)C | 18.7 |  |  |  |  |  |  |  | 
 | CC[C@H](C)[C@H](NC(=O)[C@H](Cc1ccc(O)cc1)NC(=O)[C@@H](NC(=O)[C@H](CCCN=C(N)N)NC(=O)[C@@H](N)CC(=O)N(C(C)C)C(C)C)C(C)C)C(=O)N[C@@H](Cc1c[nH]cn1)C(=O)N1CCC[C@H]1C(=O)N[C@@H](Cc1ccccc1)C(=O)O [listing 1 of 2 here] |  | 2.9 | 9% | 4.2 | 1 | 14.3 | 7% | 11 | 36.7
 | CC[C@H](C)[C@H](NC(=O)[C@H](Cc1ccc(O)cc1)NC(=O)[C@@H](NC(=O)[C@H](CCCN=C(N)N)NC(=O)[C@@H](N)CC(=O)N(C)C)C(C)C)C(=O)N[C@@H](Cc1c[nH]cn1)C(=O)N1CCC[C@H]1C(=O)N[C@@H](Cc1ccccc1)C(=O)O [listing 1 of 2 here] |  | 1.3 | 46% | 2.3 | 1 | 3.3 | 30% | 2.2 | 20
7.39 | CC[C@H](C)[C@H](NC(=O)[C@H](Cc1ccc(O)cc1)NC(=O)[C@@H](NC(=O)[C@H](CCCN=C(N)N)NC(=O)[C@@H](N)CC(=O)N(C)C)C(C)C)C(=O)N[C@@H](Cc1c[nH]cn1)C(=O)N1CCC[C@H]1C(=O)N[C@@H](Cc1ccccc1)C(=O)O [listing 2 of 2 here] |  |  |  |  |  |  |  |  | 
 | CC[C@H](C)[C@H](NC(=O)[C@H](Cc1ccc(O)cc1)NC(=O)[C@@H](NC(=O)[C@H](CCCN=C(N)N)NC(=O)[C@@H](N)CC(=O)N(C(C)C)C(C)C)C(C)C)C(=O)N[C@@H](Cc1c[nH]cn1)C(=O)N1CCC[C@@H]1C(=O)N[C@@H](Cc1ccccc1)C(=O)O | 14.3 |  |  |  |  |  |  |  | 
6.93 | CCCN(CCC)C(=O)C[C@H](N)C(=O)N[C@@H](CCCN=C(N)N)C(=O)N[C@H](C(=O)N[C@@H](Cc1ccc(O)cc1)C(=O)N[C@H](C(=O)N[C@@H](Cc1c[nH]cn1)C(=O)N1CCC[C@H]1C(=O)N[C@@H](Cc1ccccc1)C(=O)O)[C@@H](C)CC)C(C)C [listing 1 of 2 here] |  |  |  |  |  |  |  |  | 
 | CCCN(CCC)C(=O)C[C@H](N)C(=O)N[C@@H](CCCN=C(N)N)C(=O)N[C@H](C(=O)N[C@@H](Cc1ccc(O)cc1)C(=O)N[C@H](C(=O)N[C@@H](Cc1c[nH]cn1)C(=O)N1CCC[C@H]1C(=O)N[C@@H](Cc1ccccc1)C(=O)O)[C@@H](C)CC)C(C)C [listing 2 of 2 here] |  | 3.7 | 16% | 5.1 | 1 | 11.1 | 9% | 6.3 | 44
6.69 | CC[C@H](C)[C@H](NC(=O)[C@H](Cc1ccc(O)cc1)NC(=O)[C@@H](NC(=O)[C@H](CCCN=C(N)N)NC(=O)[C@@H](N)CC(=O)N(C(C)C)C(C)C)C(C)C)C(=O)N[C@@H](Cc1c[nH]cn1)C(=O)N1CCC[C@H]1C(=O)N[C@@H](Cc1ccccc1)C(=O)O [listing 2 of 2 here] |  |  |  |  |  |  |  |  | 
7.73 | H-NRVYIHPF-OH | 5 | 1 | 100% | 1 | 1 | 1 | 100% | 1 | 8.7
 | CC[C@H](C)[C@H](NC(=O)[C@H](Cc1ccc(O)cc1)NC(=O)[C@@H](NC(=O)[C@H](CCCN=C(N)N)NC(=O)[C@@H](N)CC(=O)N(C)C)C(C)C)C(=O)N[C@@H](Cc1c[nH]cn1)C(=O)N1CCC[C@@H]1C(=O)N[C@@H](Cc1ccccc1)C(=O)O | 6.7 |  |  |  |  |  |  |  | 
